Experimental data published in ChEMBL document CHEMBL1765009, “Novel hydrazine molecules as tools to understand the flexibility of vascular adhesion protein-1 ligand-binding site: toward more selective inhibitors” (J Med Chem, 2011).

Tests used:
[1] = target: T1, Amine oxidase [copper-containing] 3 (Homo sapiens, UniProt Q16853); assay: Inhibition of human recombinant VAP-1 expressed in CHO cells after 30 mins by coupled colorimetric method; format: cell-based
T1 sequence (Q16853 whole entry): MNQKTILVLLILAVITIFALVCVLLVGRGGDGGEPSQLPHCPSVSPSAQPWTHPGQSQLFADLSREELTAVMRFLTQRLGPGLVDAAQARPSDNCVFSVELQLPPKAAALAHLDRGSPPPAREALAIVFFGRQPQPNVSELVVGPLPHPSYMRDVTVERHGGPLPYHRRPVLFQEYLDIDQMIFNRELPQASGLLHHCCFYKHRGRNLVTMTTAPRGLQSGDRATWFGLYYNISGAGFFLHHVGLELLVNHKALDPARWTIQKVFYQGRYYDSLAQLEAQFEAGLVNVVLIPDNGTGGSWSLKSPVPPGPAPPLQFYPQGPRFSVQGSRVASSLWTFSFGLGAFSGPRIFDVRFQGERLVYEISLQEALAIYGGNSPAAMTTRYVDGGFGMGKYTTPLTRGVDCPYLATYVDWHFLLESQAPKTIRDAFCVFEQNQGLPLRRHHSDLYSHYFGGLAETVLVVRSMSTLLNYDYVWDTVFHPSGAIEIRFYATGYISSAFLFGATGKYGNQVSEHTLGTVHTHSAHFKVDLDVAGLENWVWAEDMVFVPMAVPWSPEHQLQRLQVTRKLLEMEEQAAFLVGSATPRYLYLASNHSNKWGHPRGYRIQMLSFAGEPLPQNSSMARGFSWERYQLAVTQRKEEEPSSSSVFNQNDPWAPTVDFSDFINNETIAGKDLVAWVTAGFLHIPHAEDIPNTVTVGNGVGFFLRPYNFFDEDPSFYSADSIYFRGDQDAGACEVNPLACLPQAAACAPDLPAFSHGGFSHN
In short: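 Enzyme source: clarified lysate of CHO cells stably transfected with full-length human VAP-1 cDNA. The lysate was made in 150 mM NaCl, 10 mM Tris pH 7.2, 1.5 mM MgCl2 and 1% NP40 at 4 °C overnight. Reaction started with 1 mM benzylamine, 1 h at 37 °C, A490 read. IC50 given as mean ± SEM of 2–4 experiments.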

[2] = Selectivity ratio, ratio of IC50 for rat liver MAO-A/MAO-B to IC50 for human recombinant VAP-1
Monoamine oxidase = target: T2, Monoamine oxidase (Rattus norvegicus, UniProt P19643+P21396); assay: Inhibition of rat liver MAO-A/MAO-B after 30 mins by coupled colorimetric method
T2 sequence (P19643 whole entry): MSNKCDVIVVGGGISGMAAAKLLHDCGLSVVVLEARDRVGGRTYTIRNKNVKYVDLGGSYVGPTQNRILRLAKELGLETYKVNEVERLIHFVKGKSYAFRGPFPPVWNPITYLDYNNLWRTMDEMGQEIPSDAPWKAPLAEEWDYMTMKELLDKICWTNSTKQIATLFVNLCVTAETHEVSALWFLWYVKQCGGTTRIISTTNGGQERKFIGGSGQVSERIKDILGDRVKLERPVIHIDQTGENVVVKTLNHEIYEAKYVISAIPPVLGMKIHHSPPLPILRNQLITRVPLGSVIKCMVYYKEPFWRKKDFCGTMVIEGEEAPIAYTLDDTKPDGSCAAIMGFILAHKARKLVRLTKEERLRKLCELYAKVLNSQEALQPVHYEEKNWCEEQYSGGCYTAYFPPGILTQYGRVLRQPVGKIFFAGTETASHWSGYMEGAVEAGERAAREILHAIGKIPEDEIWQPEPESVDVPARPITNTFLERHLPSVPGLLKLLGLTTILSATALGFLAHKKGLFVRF
T2 sequence (P21396 whole entry): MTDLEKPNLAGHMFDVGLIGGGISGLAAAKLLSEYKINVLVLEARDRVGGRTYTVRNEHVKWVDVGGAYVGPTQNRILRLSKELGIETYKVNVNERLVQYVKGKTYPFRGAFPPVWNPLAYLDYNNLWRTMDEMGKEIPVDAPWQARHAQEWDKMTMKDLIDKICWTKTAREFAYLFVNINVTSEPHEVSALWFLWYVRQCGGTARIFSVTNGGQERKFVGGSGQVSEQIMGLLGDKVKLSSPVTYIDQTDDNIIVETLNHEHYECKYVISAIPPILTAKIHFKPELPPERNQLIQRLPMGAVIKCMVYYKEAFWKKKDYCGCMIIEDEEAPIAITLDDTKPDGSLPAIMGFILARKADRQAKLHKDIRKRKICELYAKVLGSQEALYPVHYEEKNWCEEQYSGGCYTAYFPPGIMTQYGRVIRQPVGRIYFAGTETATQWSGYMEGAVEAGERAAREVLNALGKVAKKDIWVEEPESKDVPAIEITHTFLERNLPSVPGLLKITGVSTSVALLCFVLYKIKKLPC
In short: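 Enzyme source: mitochondrial fraction from rat liver (MAO A plus MAO B), homogenized in 0.1 M phosphate pH 7.4 and isolated by differential centrifugation. Coupled HRP/4-aminoantipyrine colorimetric assay with 1 mM vanillic acid as chromogen. Inhibitor (1 nM–50 µM) was preincubated 30 min at 37 °C, then tyramine added (0.5 mM final), 1 h at 37 °C, A490 read. IC50 given as mean ± SEM of 2–4 experiments.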

NN[C@@H](c1ccccc1)[C@H](O)c1ccccc1 (relative stereo)
IC50 [1]: 50000 nM
Ratio IC50 [2]: 0.7
IC50 (Monoamine oxidase): 34000 nM

CN(N)[C@@H](c1ccccc1)[C@H](O)c1ccccc1
IC50 [1]: 280 nM
Ratio IC50 [2]: 250
IC50 (Monoamine oxidase): 70000 nM

CN(N)[C@H](c1ccccc1)[C@@H](O)c1ccccc1
IC50 [1]: 330 nM
Ratio IC50 [2]: 320
IC50 (Monoamine oxidase): 105000 nM

NNC[C@@H](O)c1ccccc1
IC50 [1]: 150 nM
Ratio IC50 [2]: 65
IC50 (Monoamine oxidase): 9800 nM

CCCC(NN)C(O)c1ccccc1 (mixture of isomers)
IC50 [1]: 1200 nM
Ratio IC50 [2]: 9
IC50 (Monoamine oxidase): 11000 nM

CN(N)[C@@H](c1ccccc1)[C@@H](O)c1ccccc1
IC50 [1]: 1180 nM
Ratio IC50 [2]: 72
IC50 (Monoamine oxidase): 85000 nM

NNC[C@H](O)c1ccccc1
IC50 [1]: 40 nM
Ratio IC50 [2]: 250
IC50 (Monoamine oxidase): 9900 nM

CN(N)[C@H](c1ccccc1)[C@H](O)c1ccccc1
IC50 [1]: 1060 nM
Ratio IC50 [2]: 90
IC50 (Monoamine oxidase): 99000 nM
